Data as given in ChEMBL document CHEMBL3259728, “Design, synthesis and biological evaluation of some novel substituted quinazolines as antitumor agents” (2014).

Columns and labels:
Type in all cases: functional
NCI-H522 = experiment: Growth inhibition of human NCI-H522 cells at 10 uM after 48 hrs by SRB assay; details: NCI-H522, 48 h, read-out: GI
Method in brief: (§1)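 NCI-60 primary one-dose screen run at the US NCI, with human tumour lines from nine cancer types. Compound added once at 10^-5 M, followed by 48 h incubation. End point was sulforhodamine B protein staining read spectrophotometrically. Result given as percent growth of treated cells against untreated controls, reported as % growth inhibition.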

CCRF-CEM = experiment: Growth inhibition of human CCRF-CEM cells at 10 uM after 48 hrs by SRB assay; details: read-out: GI
Method in brief: (§2)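 NCI primary one-dose screen. A single concentration of 10^-5 M was added to the cell culture, followed by 48 h incubation and an SRB protein-dye endpoint read spectrophotometrically. Results are growth percentage relative to untreated control cells, reported as % growth inhibition.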

[1] = Growth inhibition of human NCI-ADR-RES cells at 10 uM after 48 hrs by SRB assay; details: read-out: GI; method in brief: as §1
[2] = Growth inhibition of human HOP92 cells at 10 uM after 48 hrs by SRB assay; details: HOP-92, 48 h, read-out: GI; method in brief: as §1
[3] = Growth inhibition of human UO31 cells at 10 uM after 48 hrs by SRB assay; details: UO-31, 48 h, read-out: GI; method in brief: as §1
786-0 = experiment: Growth inhibition of human 786-0 cells at 10 uM after 48 hrs by SRB assay; details: 786-0, 48 h, read-out: GI; method in brief: as §2
SR = experiment: Growth inhibition of human SR cells at 10 uM after 48 hrs by SRB assay; details: read-out: GI; method in brief: as §1
PC-3 = experiment: Growth inhibition of human PC3 cells at 10 uM after 48 hrs by SRB assay; details: PC-3, 48 h, read-out: GI; method in brief: as §1
COLO 205 = experiment: Growth inhibition of human COLO205 cells at 10 uM after 48 hrs by SRB assay; details: COLO 205, 48 h, read-out: GI; method in brief: as §2
[4] = Growth inhibition of human SF539 cells at 10 uM after 48 hrs by SRB assay; details: SF-539, 48 h, read-out: GI; method in brief: as §1
[5] = Growth inhibition of human HCC2998 cells at 10 uM after 48 hrs by SRB assay; details: HCC 2998, 48 h, read-out: GI; method in brief: as §1
[6] = Growth inhibition of human OVCAR3 cells at 10 uM after 48 hrs by SRB assay; details: OVCAR-3, 48 h, read-out: GI; method in brief: as §1
SK-MEL-28 = experiment: Growth inhibition of human SK-MEL-28 cells at 10 uM after 48 hrs by SRB assay; details: SK-MEL-28, 48 h, read-out: GI; method in brief: as §1
NCI-H23 = experiment: Growth inhibition of human NCI-H23 cells at 10 uM after 48 hrs by SRB assay; details: NCI-H23, 48 h, read-out: GI; method in brief: as §1
RPMI-8226 = experiment: Growth inhibition of human RPMI8226 cells at 10 uM after 48 hrs by SRB assay; details: RPMI-8226, 48 h, read-out: GI; method in brief: as §1
NCI-H322M = experiment: Growth inhibition of human NCI-H322M cells at 10 uM after 48 hrs by SRB assay; details: read-out: GI; method in brief: as §1
HL-60(TB) = experiment: Growth inhibition of human HL-60(TB) cells at 10 uM after 48 hrs by SRB assay; details: HL-60, 48 h, read-out: GI
Method in brief: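 NCI 60-cell-line primary screen: compound added at single concentration 10^-5 M, cultures incubated 48 h; end point by sulforhodamine B protein staining read spectrophotometrically; result given as growth percentage of treated versus untreated control cells, reported as % growth inhibition.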

[7] = Growth inhibition of human RXF393 cells at 10 uM after 48 hrs by SRB assay; details: RXF 393, 48 h, read-out: GI; method in brief: as §1
ACHN = experiment: Growth inhibition of human ACHN cells at 10 uM after 48 hrs by SRB assay; details: read-out: GI; method in brief: as §2
TK-10 = experiment: Growth inhibition of human TK10 cells at 10 uM after 48 hrs by SRB assay; details: TK-10, 48 h, read-out: GI; method in brief: as §1
[8] = Growth inhibition of human HCT15 cells at 10 uM after 48 hrs by SRB assay; details: HCT-15, 48 h, read-out: GI; method in brief: as §1

| SMILES | inhibition of growth at 10 µM (NCI-H522) [%] | inhibition of growth at 10 µM (CCRF-CEM) [%] | inhibition of growth at 10 µM [1] [%] | inhibition of growth at 10 µM [2] [%] | inhibition of growth at 10 µM [3] [%] | inhibition of growth at 10 µM (786-0) [%] | inhibition of growth at 10 µM (SR) [%] | inhibition of growth at 10 µM (PC-3) [%] | inhibition of growth at 10 µM (COLO 205) [%] | inhibition of growth at 10 µM [4] [%] | inhibition of growth at 10 µM [5] [%] | inhibition of growth at 10 µM [6] [%] | inhibition of growth at 10 µM (SK-MEL-28) [%] | inhibition of growth at 10 µM (NCI-H23) [%] | inhibition of growth at 10 µM (RPMI-8226) [%] | inhibition of growth at 10 µM (NCI-H322M) [%] | inhibition of growth at 10 µM (HL-60(TB)) [%] | inhibition of growth at 10 µM [7] [%] | inhibition of growth at 10 µM (ACHN) [%] | inhibition of growth at 10 µM (TK-10) [%] | also measured |
| --- | --- | --- | --- | --- | --- | --- | --- | --- | --- | --- | --- | --- | --- | --- | --- | --- | --- | --- | --- | --- | --- |
| Cc1ccc(C(=O)Nc2ccc(Cl)cc2C(=O)NCc2ccccc2)cc1 | 47 | 27 | 28 | < 10 | 24 | < 10 | 63 | 24 | < 10 | 16 | 14 | < 10 | 17 | < 10 | 23 | < 10 | 49 | 13 | 14 | < 10 | inhibition of growth at 10 µM [8]: 43% |
| Cc1ccc(C(=O)Nc2ccc(Cl)cc2C(=O)Nc2ccccc2)cc1 | 21 | – | < 10 | < 10 | < 10 | < 10 | – | 15 | < 10 | 29 | < 10 | < 10 | < 10 | < 10 | – | < 10 | – | < 10 | 17 | < 10 | inhibition of growth at 10 µM [8]: 11% |
| Cc1ccc(C(=O)Nc2ccc(Cl)cc2C(=O)Nc2ccccn2)cc1 | 22 | 29 | < 10 | < 10 | 13 | < 10 | < 10 | 23 | < 10 | 22 | < 10 | 12 | < 10 | < 10 | 15 | < 10 | 16 | < 10 | < 10 | < 10 | inhibition of growth at 10 µM [8]: 14% |
| Cc1ccc(-c2nc3ccc(Cl)cc3c(=O)n2NC(=O)CN)cc1 | < 10 | 14 | < 10 | < 10 | 11 | < 10 | < 10 | < 10 | < 10 | 15 | < 10 | < 10 | < 10 | < 10 | < 10 | < 10 | < 10 | < 10 | 14 | < 10 | – |
| Cc1ccc(-c2nc3ccc(Cl)cc3c(=O)n2NC(=O)CNN)cc1 | 61 | < 10 | 24 | – | 25 | 22 | 13 | 33 | 28 | 54 | < 10 | 45 | 23 | 13 | 13 | 29 | 12 | 11 | 42 | 61 | inhibition of growth at 10 µM [8]: 16% |
| Cc1ccc(C2=Nc3ccc(Cl)cc3C3=NNCC(=O)NN23)cc1 | < 10 | < 10 | < 10 | < 10 | 18 | < 10 | < 10 | < 10 | < 10 | < 10 | < 10 | < 10 | < 10 | < 10 | < 10 | < 10 | < 10 | < 10 | < 10 | < 10 | inhibition of growth at 10 µM [8]: < 10% |
| Cc1ccc(-c2nc3ccc(Cl)cc3c3nnnn23)cc1 | 21 | < 10 | < 10 | < 10 | 24 | < 10 | < 10 | 18 | < 10 | 18 | < 10 | 11 | < 10 | < 10 | < 10 | < 10 | < 10 | < 10 | < 10 | < 10 | inhibition of growth at 10 µM [8]: < 10% |
| Cc1ccc(-c2nc3ccc(Cl)cc3c3nnc(S)n23)cc1 | < 10 | 12 | < 10 | < 10 | < 10 | < 10 | < 10 | < 10 | < 10 | < 10 | < 10 | < 10 | < 10 | < 10 | < 10 | < 10 | < 10 | < 10 | < 10 | 19 | inhibition of growth at 10 µM [8]: < 10% |
